Results from ChEMBL document CHEMBL1126637, “Dicarboxylate diamide dimercaptide (N2S2) technetium-99m complexes: synthesis and biological evaluation as potential renal radiopharmaceuticals” (J Med Chem, 1993).
Values joined by “and” are separate entries in the source; they are usually repeats but may differ in a detail not shown here. Equal values may be shown once.

Experiments:
Rattus norvegicus [1] = organism: Rattus norvegicus; assay: Biodistribution of the [99mTc] complex in rat kidney at 10 min postinjection (3-4 rats used); type: ADME, organism-based; settings: in vivo
How it was run: (§1)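 Male Sprague-Dawley rats (200-300 g), ketamine/xylazine anesthesia (80 mg/kg : 8 mg/kg), bladder cannulated with PE 50 tubing. Given iv via femoral vein 0.2 mL saline holding the 99mTc complex (20 µCi) co-injected with [131I]OIH (7 µCi). Percent injected dose per organ from comparing tissue radioactivity against dilutions of the injected dose, corrected for 131I spillover into the 99mTc channel; mean ±SD, 3-4 rats.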

Rattus norvegicus [2] = organism: Rattus norvegicus; assay: Biodistribution of the [99mTc] complex in rat liver at 60 min postinjection (3-4 rats used); type: ADME, organism-based; settings: in vivo, 1 h; how it was run: as §1
Rattus norvegicus [3] = organism: Rattus norvegicus; assay: Biodistribution of the [99mTc] complex in rat intestines at 60 min postinjection (3-4 rats used); type: ADME, organism-based, Intestine; settings: in vivo, 1 h; how it was run: as §1
Rattus norvegicus [4] = organism: Rattus norvegicus; assay: Biodistribution of the [99mTc] complex in rat lung at 60 min postinjection (3-4 rats used); type: ADME, organism-based; settings: in vivo, 1 h; how it was run: as §1
Rattus norvegicus [5] = organism: Rattus norvegicus; assay: Biodistribution of the [99mTc] complex in rat muscle at 60 min postinjection (3-4 rats used); type: ADME, organism-based, Muscle tissue; settings: in vivo, 1 h; how it was run: as §1
Rattus norvegicus [6] = organism: Rattus norvegicus; assay: Biodistribution of the [99mTc] complex in rat blood at 60 min postinjection (3-4 rats used); type: ADME, organism-based; settings: in vivo, 1 h; how it was run: as §1
Rattus norvegicus [7] = organism: Rattus norvegicus; assay: Biodistribution of the [99mTc] complex in rat lung at 10 min postinjection (3-4 rats used); type: ADME, organism-based; settings: in vivo; how it was run: as §1
Rattus norvegicus [8] = organism: Rattus norvegicus; assay: Biodistribution of the [99mTc] complex in rat liver at 10 min postinjection (3-4 rats used); type: ADME, organism-based; settings: in vivo; how it was run: as §1
Rattus norvegicus [9] = organism: Rattus norvegicus; assay: Biodistribution of the [99mTc] complex in rat blood at 10 min postinjection (3-4 rats used); type: ADME, organism-based; settings: in vivo; how it was run: as §1
Rattus norvegicus [10] = organism: Rattus norvegicus; assay: Biodistribution of the [99mTc] complex in rat kidney at 60 min postinjection (3-4 rats used); type: ADME, organism-based; settings: in vivo, 1 h; how it was run: as §1
Rattus norvegicus [11] = organism: Rattus norvegicus; assay: Biodistribution of the [99mTc] complex in rat heart at 10 min postinjection (3-4 rats used); type: ADME, organism-based; settings: in vivo; how it was run: as §1
Rattus norvegicus [12] = organism: Rattus norvegicus; assay: Biodistribution of the [99mTc] complex with OIH in rat spleen at 60 min postinjection (3-4 rats used); type: ADME, organism-based; settings: in vivo, 1 h; how it was run: as §1
Rattus norvegicus [13] = organism: Rattus norvegicus; assay: Biodistribution of the [99mTc] complex in rat muscle at 10 min postinjection (3-4 rats used); type: ADME, organism-based, Muscle tissue; settings: in vivo; how it was run: as §1
Rattus norvegicus [14] = organism: Rattus norvegicus; assay: Biodistribution of the [99mTc] complex in rat spleen at 10 min postinjection (3-4 rats used); type: ADME, organism-based; settings: in vivo; how it was run: as §1
Monkey = assay: Percentage of counts in the pellet/total number of counts in both supernatant and pellet in monkey plasma (n=3); type: functional, Cercopithecidae
How it was run: (§2)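 Plasma from male cynomolgus monkey or male Sprague-Dawley rat blood (centrifuged 4000 rpm, 5 min). 99mTc complex in 50% ethanol/H2O (1 × 10^6 counts) incubated with 1 mL plasma at 37 °C for 30 min. Precipitation with 0.4 mL 10% trichloroacetic acid, centrifuged 4000 rpm 10 min, pellet washed twice with water. Bound = pellet counts/(pellet + supernatant + washes) counts; 3 determinations, mean ± SD.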

Rattus norvegicus [15] = organism: Rattus norvegicus; assay: Biodistribution of the [99mTc] complex in rat intestines at 10 min postinjection (3-4 rats used); type: ADME, organism-based, Intestine; settings: in vivo; how it was run: as §1
Rattus norvegicus [16] = organism: Rattus norvegicus; assay: Biodistribution of the [99mTc] complex in rat heart at 60 min postinjection (3-4 rats used); type: ADME, organism-based; settings: in vivo, 1 h; how it was run: as §1
Rattus norvegicus [17] = organism: Rattus norvegicus; assay: Biodistribution of the [99mTc] complex in rat spleen at 60 min postinjection (3-4 rats used); type: ADME, organism-based; settings: in vivo, 1 h; how it was run: as §1
Rattus norvegicus [18] = organism: Rattus norvegicus; assay: Percentage of counts in the pellet/total number of counts in both supernatant and pellet in rat plasma (n=3); type: functional; how it was run: as §2

CCOC(=O)C(SC(=O)c1ccccc1)C(=O)NCCNC(=O)C(SC(=O)c1ccccc1)C(=O)OCC (stereo unspecified)
Injected dose (Rattus norvegicus [1]): 6% | Injected dose (Rattus norvegicus [2]): 5% | Injected dose (Rattus norvegicus [3]): 1.3% | Injected dose (Rattus norvegicus [4]): 0.7% | Injected dose (Rattus norvegicus [5]): 21.5% | Injected dose (Rattus norvegicus [6]): 13.1% | Injected dose (Rattus norvegicus [7]): 0.9% | Injected dose (Rattus norvegicus [8]): 4.9% | Injected dose (Rattus norvegicus [9]): 24% | Injected dose (Rattus norvegicus [10]): 4% | Injected dose (Rattus norvegicus [11]): 0.4% | Injected dose (Rattus norvegicus [12]): 0.9% and 0.2% and 0.4% and 2% and 1.6% and < 0.1% | Injected dose (Rattus norvegicus [13]): 23.6% | Injected dose (Rattus norvegicus [14]): 0.2% | Activity (Monkey): 21.9% | Injected dose (Rattus norvegicus [15]): 1.6% | Injected dose (Rattus norvegicus [16]): 0.2% | Injected dose (Rattus norvegicus [17]): 0.1% | Activity (Rattus norvegicus [18]): 21.4%

[sequence]
Activity (Monkey; Cercopithecidae): 35.2% | Activity (Rattus norvegicus [18]): 30.3%
